Tests used:
[1] = target: Sodium-dependent noradrenaline transporter (Homo sapiens) (UniProt P23975); test: Displacement of [3H]-nisoxetin from human norepinephrine transporter at 1 uM relative to control
Procedure, shortened: (§1)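 Competition binding run by a contract lab, read as % inhibition of control specific binding at a single test concentration. Radioligand per target: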

[2] = target: Sodium-dependent serotonin transporter (Homo sapiens) (UniProt P31645); test: Displacement of [3H]-imipramine from human serotonin transporter at 1 uM relative to control; procedure, shortened: as §1
Chain of Sodium-dependent serotonin transporter (Homo sapiens) (P31645 whole entry, looked up): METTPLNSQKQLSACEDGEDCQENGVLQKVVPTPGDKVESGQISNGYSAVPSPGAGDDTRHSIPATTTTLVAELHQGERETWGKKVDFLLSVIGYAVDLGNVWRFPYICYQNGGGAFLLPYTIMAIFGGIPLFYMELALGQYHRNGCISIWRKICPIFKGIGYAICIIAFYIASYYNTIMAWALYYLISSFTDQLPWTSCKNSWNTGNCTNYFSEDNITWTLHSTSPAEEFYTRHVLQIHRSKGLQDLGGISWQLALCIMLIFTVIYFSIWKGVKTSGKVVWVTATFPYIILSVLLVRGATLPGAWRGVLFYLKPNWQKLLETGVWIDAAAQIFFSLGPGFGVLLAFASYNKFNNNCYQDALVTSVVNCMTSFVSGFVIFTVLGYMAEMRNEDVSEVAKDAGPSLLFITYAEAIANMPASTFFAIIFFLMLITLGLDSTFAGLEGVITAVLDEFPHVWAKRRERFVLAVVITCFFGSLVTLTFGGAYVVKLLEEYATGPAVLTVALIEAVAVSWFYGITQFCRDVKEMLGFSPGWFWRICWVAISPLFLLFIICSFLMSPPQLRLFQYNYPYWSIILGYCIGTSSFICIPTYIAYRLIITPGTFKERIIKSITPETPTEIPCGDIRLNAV

[3] = target: Sodium-dependent dopamine transporter (Homo sapiens) (UniProt Q01959); test: Displacement of [3H]BTCP from human dopamine transporter at 1 uM relative to control; procedure, shortened: as §1
Chain of Sodium-dependent dopamine transporter (Homo sapiens) (Q01959 whole entry): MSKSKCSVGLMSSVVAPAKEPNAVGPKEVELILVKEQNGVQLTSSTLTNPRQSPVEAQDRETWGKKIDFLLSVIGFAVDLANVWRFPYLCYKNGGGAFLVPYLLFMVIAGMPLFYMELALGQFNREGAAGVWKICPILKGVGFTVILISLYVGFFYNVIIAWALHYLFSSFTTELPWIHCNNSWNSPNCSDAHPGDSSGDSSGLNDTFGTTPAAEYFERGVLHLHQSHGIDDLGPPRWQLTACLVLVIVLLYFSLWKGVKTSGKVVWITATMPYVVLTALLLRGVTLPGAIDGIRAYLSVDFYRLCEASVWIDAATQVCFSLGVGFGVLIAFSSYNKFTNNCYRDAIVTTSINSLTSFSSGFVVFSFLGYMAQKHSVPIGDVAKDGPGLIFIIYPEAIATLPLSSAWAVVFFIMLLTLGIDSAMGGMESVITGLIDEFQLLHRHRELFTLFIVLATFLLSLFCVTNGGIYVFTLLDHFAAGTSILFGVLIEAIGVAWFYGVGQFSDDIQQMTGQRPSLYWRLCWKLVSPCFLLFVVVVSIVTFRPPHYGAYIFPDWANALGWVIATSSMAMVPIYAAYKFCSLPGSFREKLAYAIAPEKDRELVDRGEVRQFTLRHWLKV

[4] = target: Histamine H1 receptor (Homo sapiens) (UniProt P35367); test: Displacement of histamine from human histamine H1 receptor at 1 uM relative to control; procedure, shortened: as §1
Chain of Histamine H1 receptor (Homo sapiens) (P35367 whole entry): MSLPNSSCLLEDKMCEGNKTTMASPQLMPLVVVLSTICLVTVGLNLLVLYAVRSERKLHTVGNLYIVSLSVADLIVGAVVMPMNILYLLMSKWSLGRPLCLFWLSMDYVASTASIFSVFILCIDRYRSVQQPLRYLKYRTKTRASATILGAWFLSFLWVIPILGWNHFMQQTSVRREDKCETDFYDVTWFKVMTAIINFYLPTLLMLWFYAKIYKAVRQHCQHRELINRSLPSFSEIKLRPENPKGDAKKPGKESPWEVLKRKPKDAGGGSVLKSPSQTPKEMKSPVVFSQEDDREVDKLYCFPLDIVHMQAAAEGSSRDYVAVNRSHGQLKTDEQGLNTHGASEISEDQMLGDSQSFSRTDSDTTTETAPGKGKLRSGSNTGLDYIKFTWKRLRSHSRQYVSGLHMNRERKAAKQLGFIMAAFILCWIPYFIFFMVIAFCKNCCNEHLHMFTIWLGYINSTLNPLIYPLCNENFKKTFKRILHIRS

[5] = target: Adrenergic receptor alpha-2 (Rattus norvegicus) (UniProt P22086+P19328+P22909); test: Displacement of [3H]-RX-821002 from rat alpha-2 adrenergic receptor at 1 uM relative to control; procedure, shortened: as §1
[6] = target: Adrenergic receptor alpha-1 (Rattus norvegicus) (UniProt P15823+P23944+P43140); test: Displacement of [3H]-prazosin from rat alpha-1 adrenergic receptor at 1 uM relative to control; procedure, shortened: as §1
[7] = target: 5-hydroxytryptamine receptor 2A (Homo sapiens) (UniProt P28223); test: Displacement of [3H]-ketanserin from human 5-HT2A receptor at 1 uM relative to control; procedure, shortened: as §1
Chain of 5-hydroxytryptamine receptor 2A (Homo sapiens) (P28223 whole entry): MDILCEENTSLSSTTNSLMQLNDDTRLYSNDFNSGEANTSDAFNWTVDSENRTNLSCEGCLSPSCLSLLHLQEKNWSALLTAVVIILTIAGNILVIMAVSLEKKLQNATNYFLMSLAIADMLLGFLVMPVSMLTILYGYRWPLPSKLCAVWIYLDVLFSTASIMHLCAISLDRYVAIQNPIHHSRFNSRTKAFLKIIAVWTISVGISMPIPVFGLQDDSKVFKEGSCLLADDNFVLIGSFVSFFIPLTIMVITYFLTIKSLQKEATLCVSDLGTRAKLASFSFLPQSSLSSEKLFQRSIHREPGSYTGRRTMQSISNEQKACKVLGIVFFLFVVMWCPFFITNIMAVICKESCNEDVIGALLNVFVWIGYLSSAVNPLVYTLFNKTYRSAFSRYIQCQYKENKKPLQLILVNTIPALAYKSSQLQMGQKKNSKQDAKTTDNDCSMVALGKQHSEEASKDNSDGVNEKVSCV

[8] = target: T1, 5-hydroxytryptamine receptor 1A (Homo sapiens) (UniProt P08908); test: Displacement of [3H]8-OH-DPAT from human 5-HT1A receptor at 1 uM relative to control; procedure, shortened: as §1
T1 sequence (whole entry): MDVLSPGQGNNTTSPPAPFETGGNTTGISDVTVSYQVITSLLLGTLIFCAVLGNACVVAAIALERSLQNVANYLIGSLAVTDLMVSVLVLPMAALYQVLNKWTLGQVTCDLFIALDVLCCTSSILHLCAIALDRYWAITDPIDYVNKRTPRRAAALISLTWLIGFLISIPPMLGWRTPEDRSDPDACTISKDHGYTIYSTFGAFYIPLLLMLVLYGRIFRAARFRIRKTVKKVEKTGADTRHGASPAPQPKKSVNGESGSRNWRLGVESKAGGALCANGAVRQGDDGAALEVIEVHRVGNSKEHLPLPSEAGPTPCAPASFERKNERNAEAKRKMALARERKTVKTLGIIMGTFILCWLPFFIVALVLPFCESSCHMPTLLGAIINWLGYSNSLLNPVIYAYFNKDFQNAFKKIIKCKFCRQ

Homo sapiens = species: Homo sapiens; test: Selectivity index, ratio of IC50 for human recombinant MAO-B to IC50 for human recombinant MAO-A
Procedure, shortened: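 Selectivity index for MAO A = IC50(MAO B)/IC50(MAO A), with both human isoforms assayed against kynuramine substrate.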

Rattus norvegicus [9] = test: In vivo inhibition of MAO-A in Sprague-Dawley rat assessed as 5-hydroxyindoleacetic acid in brain striatum at 53 umol/kg, sc after 1 hr by HPLC/EC analysis relative to control; type: functional; design: scale not given: the % may be the effect or the level left
Procedure, shortened: (§2)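 Freely moving rats were given a subcutaneous dose and sacrificed 1 h later. Striatal DOPAC, 3-MT and 5-HIAA were measured post mortem and expressed as % of saline control (n = 4). Significance was tested by Student's t-test (P < 0.05).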

Rattus norvegicus [10] = test: In vivo inhibition of MAO-A in Sprague-Dawley rat assessed as 3-methoxytyramine level in brain striatum at 53 umol/kg, sc after 1 hr by HPLC/EC analysis relative to control; type: functional; design: scale not given: the % may be the effect or the level left; procedure, shortened: as §2
Rattus norvegicus [11] = test: In vivo inhibition of MAO-A in Sprague-Dawley rat assessed as 3,4-dihydroxyphenylacetic acid level in brain striatum at 53 umol/kg, sc after 1 hr by HPLC/EC analysis relative to control; type: functional; design: scale not given: the % may be the effect or the level left; procedure, shortened: as §2
[12] = Metabolic stability in rat liver microsomes assessed as compound remaining at 5 uM after 60 mins by LC-MS/MS analysis; type: ADME; conditions: read-out: Stability
Procedure, shortened: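 Incubation with rat liver microsomes, read as % of compound remaining after 60 min.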

Rattus norvegicus [13] = test: In vivo inhibition of MAO-A in Sprague-Dawley rat assessed as 5-hydroxyindoleacetic acid in brain striatum at 100 umol/kg, sc after 1 hr by HPLC/EC analysis relative to control; type: functional; design: scale not given: the % may be the effect or the level left
Procedure, shortened: (§3)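 Freely moving rats dosed subcutaneously and sacrificed 1 h later. Striatal DOPAC, 3-MT and 5-HIAA were measured post mortem and expressed as % of saline control (n = 4). Significance was by Student's t-test, P < 0.05.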

Rattus norvegicus [14] = test: In vivo inhibition of MAO-A in Sprague-Dawley rat assessed as 3-methoxytyramine level in brain striatum at 100 umol/kg, sc after 1 hr by HPLC/EC analysis relative to control; type: functional; design: scale not given: the % may be the effect or the level left; procedure, shortened: as §3
Rattus norvegicus [15] = test: In vivo inhibition of MAO-A in Sprague-Dawley rat assessed as 3,4-dihydroxyphenylacetic acid level in brain striatum at 100 umol/kg, sc after 1 hr by HPLC/EC analysis relative to control; type: functional; design: scale not given: the % may be the effect or the level left; procedure, shortened: as §3
D(2) dopamine receptor = D(2) dopamine receptor (Homo sapiens, UniProt P14416); test: Antagonist activity at dopamine D2 receptor (unknown origin) expressed in HEK cells co-expressing Gqi5 assessed as inhibition of dopamine-induced effect by FLIPR assay; type: cell-based, HEK293
Chain of D(2) dopamine receptor (P14416 whole entry): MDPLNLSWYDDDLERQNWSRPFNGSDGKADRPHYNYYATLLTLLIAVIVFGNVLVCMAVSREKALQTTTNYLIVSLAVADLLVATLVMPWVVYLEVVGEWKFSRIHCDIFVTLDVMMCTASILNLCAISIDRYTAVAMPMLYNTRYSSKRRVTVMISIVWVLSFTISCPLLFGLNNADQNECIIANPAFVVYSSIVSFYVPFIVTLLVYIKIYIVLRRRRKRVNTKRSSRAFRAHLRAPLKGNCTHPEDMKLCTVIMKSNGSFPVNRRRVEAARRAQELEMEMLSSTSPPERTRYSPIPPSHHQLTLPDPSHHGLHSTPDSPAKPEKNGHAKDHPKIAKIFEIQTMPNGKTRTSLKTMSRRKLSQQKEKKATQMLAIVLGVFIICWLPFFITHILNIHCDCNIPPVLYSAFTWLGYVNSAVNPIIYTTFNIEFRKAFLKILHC

[16] = target: T2, Amine oxidase [flavin-containing] B (Homo sapiens, UniProt P27338); test: Inhibition of human recombinant MAO-B assessed as kynuramine oxidation to 4-hydroxyquinoline after 40 mins by LC-MS/MS analysis
T2 sequence (P27338 whole entry): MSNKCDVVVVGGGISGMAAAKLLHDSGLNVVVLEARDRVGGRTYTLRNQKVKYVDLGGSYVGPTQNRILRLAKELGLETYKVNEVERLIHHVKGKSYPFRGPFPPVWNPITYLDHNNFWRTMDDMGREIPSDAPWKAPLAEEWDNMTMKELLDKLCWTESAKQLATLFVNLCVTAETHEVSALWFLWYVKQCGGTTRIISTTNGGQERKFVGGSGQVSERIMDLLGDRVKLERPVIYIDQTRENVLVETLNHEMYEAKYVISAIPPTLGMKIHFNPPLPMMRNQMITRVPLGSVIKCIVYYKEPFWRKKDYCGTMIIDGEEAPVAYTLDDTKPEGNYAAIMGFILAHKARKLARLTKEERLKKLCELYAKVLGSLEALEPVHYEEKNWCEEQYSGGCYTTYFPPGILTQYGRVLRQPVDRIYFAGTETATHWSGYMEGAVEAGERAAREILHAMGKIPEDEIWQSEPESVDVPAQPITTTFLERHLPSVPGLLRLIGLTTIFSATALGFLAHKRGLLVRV
Procedure, shortened: (§4)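 Human MAO A and MAO B inhibition using kynuramine as a mixed substrate for both isoforms. IC50 is given as the mean ± SE of duplicate determinations.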

[17] = target: T3, Amine oxidase [flavin-containing] A (Homo sapiens, UniProt P21397); test: Inhibition of human recombinant MAO-A assessed as kynuramine oxidation to 4-hydroxyquinoline after 40 mins by LC-MS/MS analysis; procedure, shortened: as §4
T3 sequence (P21397 whole entry): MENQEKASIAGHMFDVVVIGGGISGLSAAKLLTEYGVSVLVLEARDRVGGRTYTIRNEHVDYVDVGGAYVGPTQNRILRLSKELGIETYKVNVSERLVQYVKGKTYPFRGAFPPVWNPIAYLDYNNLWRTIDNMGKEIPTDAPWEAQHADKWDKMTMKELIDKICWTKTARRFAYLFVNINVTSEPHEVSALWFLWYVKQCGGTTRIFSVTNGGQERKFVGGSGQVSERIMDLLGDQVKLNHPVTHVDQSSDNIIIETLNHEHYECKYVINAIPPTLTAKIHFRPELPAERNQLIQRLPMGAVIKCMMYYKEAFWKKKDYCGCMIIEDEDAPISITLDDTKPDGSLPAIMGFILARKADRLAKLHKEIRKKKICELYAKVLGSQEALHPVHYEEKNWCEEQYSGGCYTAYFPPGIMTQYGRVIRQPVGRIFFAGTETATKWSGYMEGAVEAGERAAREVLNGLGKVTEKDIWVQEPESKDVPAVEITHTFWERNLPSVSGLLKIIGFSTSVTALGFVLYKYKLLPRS

[18] = Aqueous solubility of the compound in saline solution; type: physicochemical
Rattus norvegicus [19] = test: In vivo inhibition of MAO-A in Sprague-Dawley rat assessed as 5-hydroxyindoleacetic acid in brain striatum at 80 umol/kg, sc after 1 hr by HPLC/EC analysis relative to control; type: functional; design: scale not given: the % may be the effect or the level left; procedure, shortened: as §3
Rattus norvegicus [20] = test: In vivo inhibition of MAO-A in Sprague-Dawley rat assessed as 3-methoxytyramine level in brain striatum at 80 umol/kg, sc after 1 hr by HPLC/EC analysis relative to control; type: functional; design: scale not given: the % may be the effect or the level left; procedure, shortened: as §3
Rattus norvegicus [21] = test: In vivo inhibition of MAO-A in Sprague-Dawley rat assessed as 3,4-dihydroxyphenylacetic acid level in brain striatum at 80 umol/kg, sc after 1 hr by HPLC/EC analysis relative to control; type: functional; design: scale not given: the % may be the effect or the level left; procedure, shortened: as §3

Chain of Sodium-dependent noradrenaline transporter (Homo sapiens) (P23975 whole entry): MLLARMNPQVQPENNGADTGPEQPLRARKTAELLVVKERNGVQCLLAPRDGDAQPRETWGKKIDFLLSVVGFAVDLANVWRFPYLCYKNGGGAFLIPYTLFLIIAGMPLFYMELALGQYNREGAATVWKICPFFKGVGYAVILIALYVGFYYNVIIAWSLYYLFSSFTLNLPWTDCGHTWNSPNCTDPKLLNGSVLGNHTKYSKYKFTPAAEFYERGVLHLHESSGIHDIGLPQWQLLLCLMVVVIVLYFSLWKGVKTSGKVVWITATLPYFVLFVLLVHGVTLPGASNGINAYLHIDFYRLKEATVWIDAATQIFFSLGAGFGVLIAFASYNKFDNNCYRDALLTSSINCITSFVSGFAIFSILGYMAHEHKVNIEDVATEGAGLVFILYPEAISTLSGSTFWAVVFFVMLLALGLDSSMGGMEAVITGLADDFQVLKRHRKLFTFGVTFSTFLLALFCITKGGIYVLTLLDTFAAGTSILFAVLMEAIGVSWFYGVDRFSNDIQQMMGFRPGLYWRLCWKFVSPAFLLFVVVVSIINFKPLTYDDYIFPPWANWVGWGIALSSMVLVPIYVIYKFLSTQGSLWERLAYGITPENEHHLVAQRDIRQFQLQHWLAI

O=c1oc2ccc(C(F)(F)F)cc2cc1CN1CCCC1
inhibition [1]: 1% | inhibition [2]: -4% | inhibition [3]: 8% | inhibition [4]: 4% | inhibition [5]: 20% | inhibition [6]: 4% | inhibition [7]: 20% | inhibition [8]: 8% | Ratio IC50 (Homo sapiens): > 11.8

C#CCN(C)[C@H](C)Cc1ccccc1 [SELEGILINE]
Activity (Rattus norvegicus [9]): 96% | Activity (Rattus norvegicus [10]): 146% | Activity (Rattus norvegicus [11]): 36%

CCCNCc1cc2ccccc2oc1=O
remaining at 1 h, 5 µM [12]: 0% | Activity (Rattus norvegicus [13]): 116% | Activity (Rattus norvegicus [14]): 89% | Activity (Rattus norvegicus [15]): 70% | IC50 (D(2) dopamine receptor): > 30 µM | IC50 [16]: 62.3 µM | IC50 [17]: 17.1 µM

O=c1oc2ccc(OCc3ccccc3)cc2cc1CN1CCCC1
IC50 [16]: > 100 µM | IC50 [17]: > 100 µM

CCCNCc1cc2ccccc2oc1=O.Cl
solubility [18]: > 5 mg/mL

CCCCOc1ccc2oc(=O)c(CNCC)cc2c1
IC50 [16]: 7.34 µM | Ratio IC50 (Homo sapiens): 3.7 | IC50 [17]: 1.95 µM

N[C@@H]1C[C@H]1c1ccccc1.N[C@H]1C[C@@H]1c1ccccc1
Ratio IC50 (Homo sapiens): 1

O=c1oc2ccc(O)cc2cc1CN1CCCC1 [listing 1 of 2 here]
Activity (Rattus norvegicus [19]): 86% | Activity (Rattus norvegicus [20]): 126% | Activity (Rattus norvegicus [21]): 47% | IC50 [16]: > 100 µM | IC50 [17]: 1.46 µM

O=c1oc2ccc([N+](=O)[O-])cc2cc1CN1CCCC1
Activity (Rattus norvegicus [13]): 118% | Activity (Rattus norvegicus [14]): 75% | Activity (Rattus norvegicus [15]): 105% | IC50 (D(2) dopamine receptor): > 30 µM | IC50 [16]: > 100 µM | IC50 [17]: > 100 µM

O=c1oc2ccc(O)cc2cc1CN1CCCC1 [listing 2 of 2 here]
Ratio IC50 (Homo sapiens): > 68

COc1ccc2oc(=O)c(CN3CCCC3)cc2c1
Ratio IC50 (Homo sapiens): > 22.3

O=c1oc2ccccc2cc1CN1CCCC1
remaining at 1 h, 5 µM [12]: < 5% | Activity (Rattus norvegicus [13]): 106% | Activity (Rattus norvegicus [14]): 164% | Activity (Rattus norvegicus [15]): 58% | IC50 [16]: > 100 µM | IC50 [17]: 6.32 µM

Br.O=c1oc2ccc(O)cc2cc1CN1CCCC1
solubility [18]: > 5 mg/mL

From ChEMBL document CHEMBL3112537, “A novel series of 6-substituted 3-(pyrrolidin-1-ylmethyl)chromen-2-ones as selective monoamine oxidase (MAO) A inhibitors” (Eur J Med Chem, 2014)
